Test results as given in ChEMBL document CHEMBL1147172, “The synthesis of alpha,beta-unsaturated carbonyl derivatives with the ability to inhibit both glutathione S-transferase P1-1 activity and the proliferation of leukemia cells” (2007).

The molecules below were run on HL-60 (assay: Antiproliferative activity against human HL60 cells after 72 hrs). Settings: HL-60, 72 h.
Type: functional
Method in brief: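 HL-60 cells grown in RPMI-1640 with 10% heat-inactivated FBS, penicillin, streptomycin and L-glutamine. Cells seeded at 1 × 10⁵ cells/mL and exposed to a range of compound concentrations for 72 h. Total cells (trypan blue positive and negative) counted by haemocytometer. Treated/untreated cell-number ratio used to calculate GI50.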

GI50 [µM] | SMILES
6 | C=C(C)C(=O)c1ccc(OC(C)C(=O)OC)c(C)c1C (stereo not drawn)
> 60 | C=C(CC)C(=O)c1ccc(OC(C)C(=O)O)cc1Cl (stereo not drawn)
> 60 | C=C(C)C(=O)c1ccc(OCC(=O)O)cc1Cl
8.6 | C=C(CCC)C(=O)c1ccc(OCC(=O)OC)c(C)c1C
> 60 | C=C(CC)C(=O)c1ccc(OCC(=O)O)cc1Cl
12.1 | C=C(CCCC)C(=O)c1ccc(OC(C)C(=O)O)c(C)c1C (stereo not drawn)
11.2 | C=C(CCC)C(=O)c1ccc(OC(C)C(=O)O)c(C)c1C (stereo not drawn)
> 60 | C=C(C)C(=O)c1ccc(OCC(=O)O)cc1C
4.6 | C=C(CC)C(=O)c1ccc(OC(C)C(=O)OC)c(C)c1C (stereo not drawn)
8.6 | C=C(CCCC)C(=O)c1ccc(OCC(=O)OC)c(C)c1C
> 60 | C=C(C)C(=O)c1ccc(OC(C)C(=O)O)cc1Br (stereo not drawn)
14.4 | C=C(CCCC)C(=O)c1ccc(OCC(=O)O)c(C)c1C
> 60 | C=C(CC)C(=O)c1ccc(OC(C)C(=O)O)cc1Br (stereo not drawn)
19.3 | C=C(CCC)C(=O)c1ccc(OCC(=O)O)c(C)c1C
> 60 | C=C(C)C(=O)c1ccc(OC(C)C(=O)O)cc1C (stereo not drawn)
44.2 | C=C(CC)C(=O)c1ccc(OCC(=O)O)c(Cl)c1Cl [ETHACRYNIC ACID]
3.9 | C=C(CC)C(=O)c1ccc(OCC(=O)OC)c(Cl)c1Cl
> 60 | C=C(C)C(=O)c1ccc(OC(C)C(=O)O)cc1Cl (stereo not drawn)
5.6 | C=C(CCC)C(=O)c1ccc(OC(C)C(=O)OC)c(C)c1C (stereo not drawn)
> 60 | C=C(CC)C(=O)c1ccc(OC(C)C(=O)O)cc1C (stereo not drawn)
> 60 | C=C(CC)C(=O)c1ccc(OCC(=O)O)cc1C
> 60 | C=C(CC)C(=O)c1ccc(OCC(=O)O)cc1Br
5.2 | C=C(CCCC)C(=O)c1ccc(OC(C)C(=O)OC)c(C)c1C (stereo not drawn)
